Many of the other results were omitted from the sample, so hits are more common in it than they were.
Dynein transport: dynein cargo transport inhibition. AID 1381. z-score, hits read low. hit rate 0.47% among 220,000. 3617.4 mouse cells, GR-EGFP nuclear translocation imaging; test concentration mostly 20 µM; stimulated with dexamethasone, 1 µM; active compounds read low;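 active means plate z-score of nuclear minus cytoplasmic receptor signal below a set negative limit, without overly bright fluorescence or cell loss, cut at about -3.5 in these data, passing the limit was not always enough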;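 further: z-score of nuclear minus cytoplasmic ring GR-EGFP intensity difference per well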
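medium = tetracycline-free induction medium containing charcoal-stripped FBS | also added = 1.0 µM final dexamethasone stimulus | schedule = 48 h induction, 1 h compound, 30 min dex at 37 °C | technique = fixed, Hoechst-stained cells imaged at 10x for EGFP | measure = GR-EGFP nuclear translocation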
UPR CHOP act: apoptotic UPR (CHOP) activation; CHO-CHOP luciferase reporter, luminescence; percent of tunicamycin response over DMSO baseline; activation, % at 10 µM; hit rate 0.34% among 330,000;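 active means at 10 µM dose, activation of 40% or more, normalized to positive control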;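 further: 100% = tunicamycin at 10 µg/mL and 0% = DMSO alone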
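Evaluation: % reporter activation, DMSO baseline versus tunicamycin full activation; System: CHO-CHOP luciferase reporter cell line; Input: 500 cells/well; Incubation: 6 h compound treatment, 37 °C; Measured by: Steady-Glo luciferase luminescence; Dosing: one dose, 10 µM in 0.5% DMSO; Buffer or medium: F12 medium, 10% FBS; Benchmarks: positive tunicamycin 10 µg/mL, negative DMSO alone.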
pCIP destab: lowers stability of the mouse p/CIP coactivator protein. F442A p/CIP-EGFP cells, EGFP fluorescence, 16 h. Q05BA5. AID 1984. decrease of EGFP signal, % at 10 µM. hit rate 0.01% among 290,000;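 active means EGFP signal decrease of at least 30% at 10 µM or well 3 SD below plate mean, unless failing retest; inactive means the rest, including hits failing retest or dose response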
B2AR ag: human beta-2 adrenergic receptor agonism by FAP | hit rate 0.43% among 340,000 | Am2.2-beta2AR cells, FAP receptor internalization, flow cytometry | P07550 | response, % (no concentration beside the values);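 active means response above a set limit, near 3 SD of response in nonfluorescent compounds, cut at about 42% in these data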
Target sequence (P07550 whole entry, looked up): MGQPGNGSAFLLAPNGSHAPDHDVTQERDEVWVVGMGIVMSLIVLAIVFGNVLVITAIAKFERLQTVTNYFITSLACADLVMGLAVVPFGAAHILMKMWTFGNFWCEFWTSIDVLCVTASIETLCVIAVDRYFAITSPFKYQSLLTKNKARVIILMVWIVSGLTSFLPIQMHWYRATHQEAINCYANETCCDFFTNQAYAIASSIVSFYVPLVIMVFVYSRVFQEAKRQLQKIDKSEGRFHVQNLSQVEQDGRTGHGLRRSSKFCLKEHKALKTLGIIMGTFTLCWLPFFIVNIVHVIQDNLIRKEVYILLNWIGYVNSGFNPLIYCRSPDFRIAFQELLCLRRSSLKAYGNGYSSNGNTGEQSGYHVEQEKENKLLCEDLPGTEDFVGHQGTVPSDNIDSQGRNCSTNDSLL
UPR XBP1 act: adaptive UPR (XBP1) activation. CHO-XBP1 luciferase reporter, IRE1-XBP1 UPR activation, luminescence; percent of tunicamycin response, DMSO as zero. activation, % at 20 µM. hit rate 0.33% among 330,000;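 active means versus positive control, 20 µM dose yields 30% or more activation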;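 further: 100% = tunicamycin at 10 µg/mL and 0% = DMSO only wells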
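Material: IRE1-XBP1 luciferase reporter CHO line / Quantity: one thousand reporter cells per well / Buffer or medium: F12 with 10% serum / Compound: 20 µM single concentration, DMSO 1% / Times: 6 h treatment, 37 °C / Detection: Steady-Glo luciferase glow luminescence, 10 min after reagent addition / Benchmarks: tunicamycin high, DMSO low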
CHOP inhibitor: CHOP inhibition in unfolded protein response; inhibition, % at 10 µM; hit rate 3.8% among 220,000; AID 2732; CHO-K1 CHOP-promoter luciferase, tunicamycin-induced, 15-18 h;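 active means compounds that reduced the stress-induced luciferase reporter signal by more than about 70% of percent inhibition, limit read from the data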;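 further: 0% = tunicamycin plus vehicle and 100% = wells without tunicamycin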
* hit, by the source's call; · = no result given.

SMILES | Dynein transport | UPR CHOP act | pCIP destab | B2AR ag | UPR XBP1 act | CHOP inhibitor
Cc1ccccc1N(CC(=O)N/N=C/c1ccccc1Cl)C(=O)c1ccccc1 | 0.86 | 0 | -1 | 10 | 8 | 73*
CCOc1cc(/C=N/O)cc(Cl)c1OC | -0.4 | 0 | 4 | 4 | -2 | 56
CCc1nnc(NS(=O)(=O)c2ccc(NC(=O)c3ccc(C#N)cc3)cc2)s1 | · | 0 | -88 | 14 | -2 | ·
CCN=C1SC(C(=O)Nc2ccc(Cl)c(Cl)c2)CC(=O)N1CC (stereo unspecified) | -0.92 | -1 | -8 | 0 | -1 | 74*
O=[N+]([O-])c1cc(-c2n[nH]c(-c3ccccc3)n2)cc([N+](=O)[O-])c1 | -1 | 0 | -21 | -2 | 2 | 94*
CC(=O)Nc1ccc(S(=O)(=O)Nc2cccc3cccnc23)cc1 | · | -1 | 15 | -1 | 0 | ·
Cc1cc(C)nc(NS(=O)(=O)c2ccc(N/C=C/C(=O)c3ccc(Cl)cc3)cc2)n1 | 0.14 | 3 | -6 | 14 | 2 | 92*
C=CCOc1ccc(/C(O)=C2/C(=O)C(=O)N(CCCn3ccnc3)C2c2cccs2)cc1 (stereo unspecified) | 0.31 | 1 | 3 | 1 | -3 | 20
Cc1ccnc(SCC(=O)Nc2oc(-c3ccccc3)c(-c3ccccc3)c2C#N)n1 | 2.1 | 1 | 7 | 2 | -2 | 52
C=CCn1c(SCC(=O)OCC)nc2cc(C(=O)NCc3ccco3)ccc2c1=O | -1 | -1 | -3 | 5 | 0 | 14
CC(=O)Nc1ccc(NC(=O)CSc2nnc(-c3cccnc3)o2)cc1 | · | -2 | · | · | -2 | ·
CCOC(=O)c1ccc(N2C(=O)CC(N3CCN(Cc4ccccc4)CC3)C2=O)cc1 (stereo unspecified) | -0.4 | -1 | -6 | -4 | 6 | 1
Cc1cnc(NC(=O)c2c(O)c3cccc4c3n(c2=O)CCC4)s1 | 0.28 | · | -9 | · | · | 76*
O=C(c1ccccc1)c1c2c(cc3sc4ccccc4[n+]13)-c1cccc3cccc-2c13 | 1.3 | · | -25 | -166 | · | 82*
O=C(CSc1nnc(-c2ccco2)o1)N1CCCCC1 | · | 4 | 7 | -19 | 2 | ·
c1ccc(Cn2nnnc2C(c2cccs2)N2CCc3ccccc3C2)cc1 (stereo unspecified) | 1.9 | 2 | 1 | 12 | 2 | 76*
O=C(Nc1ccn(Cc2ccccc2F)n1)c1ccc(COc2ccccc2Cl)cc1 | -0.11 | 1 | 4 | 1 | 3 | 74*
C=CCNc1c2c(nc3nnnn13)CCCC2 | 1.2 | 0 | 8 | -6 | 3 | -5
CCN(CC)c1ccc(Nc2nc(N3CCOCC3)c3ccccc3n2)cc1 | -0.36 | 6 | -12 | 7 | 2 | 74*
O=[N+]([O-])c1ccccc1/C=C/C=N/Nc1nc(N2CCCCC2)nc(N2CCCCC2)n1 | 0.12 | 1 | -8 | -4 | -1 | 4
CCn1cc(C(=O)OCC(=O)OC2CC(C)CCC2C(C)C)c(=O)c2ccc(C)nc21 (stereo unspecified) | -0.44 | 0 | -11 | -3 | 1 | 89*
CCOc1ccc(CCNC(=O)Cn2cccc2C(=O)c2ccccc2C)cc1OCC | 0.44 | 5 | -6 | 12 | -1 | 75*
Cc1ccc(C(=O)Nc2nc(C)c(C(=O)Nc3ccc4c(c3)CCC4)s2)cc1 | -0.0068 | 3 | -4 | 9 | 5 | -34
Cc1cccn2c(Nc3ccccc3)c(-c3ccccn3)nc12 | -1.9 | 3 | 2 | -17 | 2 | -71
CSC1CCCCC1(O)CSc1nc2c(cc1C#N)CCCC2 (stereo unspecified) | -0.27 | 2 | -4 | -13 | 2 | 85*
COc1ccccc1-c1nc2s/c(=C\c3cccs3)c(=O)n2n1 | -0.59 | -1 | -2 | 0 | -1 | 83*
CN(C)c1ccc(/C=C/c2ccc3ccccc3[n+]2C)cc1 | -0.58 | 9 | -49 | -16 | 2 | 70*
COc1ccc(N(C(=O)c2ccco2)C(C(=O)NC2CCCCC2)c2cccs2)cc1OC (stereo unspecified) | 0.38 | -2 | -11 | -2 | -1 | 9
Clc1ccc(-c2cc3ccccc3[nH]2)cc1 | -0.96 | 2 | -8 | 4 | 3 | 95*
